Calls of active or inactive are those of the source.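 How the source made its calls, unless noted: active means visual image review flags a hit and inhibition of aggregation exceeds 20%; inconclusive means visual hit but inhibition at or below 20%; inactive means no hit on visual image review.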
Columns and labels:
[1] = inhibitors of TNFa-induced NFkB p65 translocation, primary screen, imaging, HUVEC, MLSMR starter and 10KST1 sets (AID 438;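 active means inhibition above 20% together with a positive visual image hit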;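 further: compound added about 3h40 before a 20 min TNFalpha stimulation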;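 on inhibition: signal is the nuclear over cytoplasmic p65 intensity ratio per well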); settings: HUVEC TNFa-induced p65 nuclear translocation; cell count: measured here: nuclei count (cytotoxicity indicator), at 2.08 µM; inhibition: at 2 µM, stronger effect = higher value, 0% TNFa-plus-vehicle, 100% no-TNFa wells
[2] = reduction of polyQ htt aggregates in cells – imaging, exon1htt(103Q)mCFP cells, high-content imaging, primary screen (AID 483); settings: exon1htt(103Q)mCFP cell line, aggregate imaging, at 2 µM; inhibition of aggregation: stronger effect = higher value; nuclei count: measured here: cell count, toxicity;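 further: compound exposure lasted 3 days before fixation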;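 on nuclei count: percent of the per-plate median nuclei count of sample wells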
[3] = endothelial E-selectin expression blockers – imaging, HUVEC, immunofluorescence, MLSMR starter and 10KST1 sets, primary screen (AID 487;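 active means visually confirmed hit in the image check and inhibition above 20%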;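 on inhibition: signal is fraction of cell area covered by stained E-selectin grains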;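 on nuclei count: 100% = median nuclei count of all wells on the same plate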); settings: HUVEC TNFalpha-induced E-selectin immunofluorescence imaging, at 2 µM; inhibition: stronger effect = higher value; nuclei count: measured here: cell number, toxicity
[4] = target: Voltage-gated potassium channel subunit beta-2 (Rattus norvegicus) (UniProt P62483); assay: inhibitors of rat Kvbeta2 reductase activity – biochemical, NADPH fluorescence, primary screen (AID 622;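 active means fluorescence slope higher than the sample average by over 3 SD, cut at about -0.22 in these data, passing the limit was not always enough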;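 further: slope of raw intensity against log time taken from 70 to 1610 s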); settings: recombinant KvBeta, 4-cyanobenzaldehyde reduction, at 10 µM, stronger effect = higher value
Voltage-gated potassium channel subunit beta-2 (Rattus norvegicus), sequence (P62483 whole entry, looked up): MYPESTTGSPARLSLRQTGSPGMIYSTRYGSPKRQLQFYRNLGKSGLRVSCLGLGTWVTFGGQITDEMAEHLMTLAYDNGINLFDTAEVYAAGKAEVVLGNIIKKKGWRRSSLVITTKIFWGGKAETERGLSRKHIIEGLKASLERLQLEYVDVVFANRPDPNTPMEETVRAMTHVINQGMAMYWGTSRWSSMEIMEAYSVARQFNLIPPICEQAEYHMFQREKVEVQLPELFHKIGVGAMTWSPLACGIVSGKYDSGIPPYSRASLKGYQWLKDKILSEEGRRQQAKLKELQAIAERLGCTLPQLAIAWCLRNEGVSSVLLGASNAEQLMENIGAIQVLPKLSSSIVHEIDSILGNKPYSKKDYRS

[5] = target: Voltage-gated potassium channel subunit beta-2 (Rattus norvegicus) (UniProt P62483); assay: enhancers of rat Kvbeta2 NADPH turnover – biochemical, NADPH fluorescence, primary screen (AID 623;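 active means NADPH fluorescence slope more negative than the mean of all samples by about 3 SD, 99.7% confidence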;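 further: fluorescence intensity change per second fitted from 20 to 320 s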); settings: Recombinant KvBeta, NADPH fluorescence decrease slope, 10 min; at 10 µM; stronger effect = lower value
[6] = target: Alpha-2C adrenergic receptor (Homo sapiens) (UniProt P18825); assay: compounds altering alpha2C-coupled GIRK flux – cell-based, HEK293 alpha2C/GIRK1/2, thallium flux, primary screen (AID 624;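 active means fluorescence slope after compound addition differing from the mean of all screened samples at 99.7% confidence, in either direction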;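 further: slope of fluorescence ratio to pre-addition baseline per second over 15 to 24 s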); settings: thallium flux BTC fluorescence, at 10 µM, actives lie on both sides
Alpha-2C adrenergic receptor (Homo sapiens), sequence (P18825 whole entry, looked up): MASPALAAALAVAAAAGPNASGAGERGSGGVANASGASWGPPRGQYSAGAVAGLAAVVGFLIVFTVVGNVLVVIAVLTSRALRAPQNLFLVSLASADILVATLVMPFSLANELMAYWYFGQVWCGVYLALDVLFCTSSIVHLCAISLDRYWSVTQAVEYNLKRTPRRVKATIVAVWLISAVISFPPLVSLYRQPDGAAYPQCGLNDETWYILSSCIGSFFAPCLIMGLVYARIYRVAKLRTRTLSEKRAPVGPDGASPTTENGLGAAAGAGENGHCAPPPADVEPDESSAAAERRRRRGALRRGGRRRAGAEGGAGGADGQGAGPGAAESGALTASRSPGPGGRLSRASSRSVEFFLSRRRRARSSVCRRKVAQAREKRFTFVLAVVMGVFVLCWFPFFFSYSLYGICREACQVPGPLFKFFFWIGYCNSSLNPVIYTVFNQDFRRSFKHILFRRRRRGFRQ

[7] = inhibitors of larval lipid processing in zebrafish, primary screen, whole organism, PED6 fluorescence, gall bladder and intestine (AID 686;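 active means a full or partial loss of lipid-probe fluorescence in the fish gall bladder, intestine or both, judged by eye; inactive means no fluorescence loss, or compound toxic to the fish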;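 further: larvae 5 to 7 days old with five fish per well; signal comes from phospholipase A2 cleavage of quenched PED6 carried via bile; overnight exposure to compound and PED6 before scoring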); settings: Zebrafish larvae PED6 lipid processing, fluorescence scoring; screened at 20 µM (by protocol)
Outline: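 system = live zebrafish larvae aged 5-7 days, whole organism | probe or stimulus = ingested quenched lipid PED6 at 100 nM | doses = 20 µM single dose | timing = overnight exposure | detection = fluorescence microscopy with visual scoring of gall bladder and intestine | read-out = visual per-well fluorescence inhibition score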

[8] = blockers of RIG-like receptor reporter activation – cell-based, Sendai virus stimulus, luciferase, 10K MLSCN set, TLR/RLR signaling modifier project, primary screen (AID 602276;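 active means inhibition at or above 50% at 10 µM; inactive means inhibition below 50%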;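 further: firefly luciferase from ISG56 promoter only with Renilla not read in this screen; 0% = Sendai virus plus DMSO and 100% = medium plus DMSO without virus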); settings: HEK293 RL24 IRF3 luciferase reporter, at 10 µM, stronger effect = higher value
[9] = TLR3 IRF3 reporter activation blockers – cell-based, poly I:C stimulus, luciferase, 10K MLSCN set, primary screen (AID 602277;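 active means inhibition of the reporter signal at or above 50%; inactive means inhibition below 50%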); settings: HEK293-TLR3 RL24 IRF3 luciferase reporter, at 10 µM, stronger effect = higher value

CCOC(=O)Cn1nnnc1CN(Cc1ccc(OC)cc1)Cc1cc2cc(C)ccc2[nH]c1=O
cell count [1]: 623
inhibition [1]: -4.9% (inactive)
inhibition of aggregation [2]: -27% (inactive)
nuclei count [2]: 112%
inhibition [3]: 62.8% (inactive)
nuclei count [3]: 135%
fluorescence slope [4]: -0.384 (inactive)
NADPH fluorescence slope [5]: 6.1e-07 (inactive)
slope [6]: 0.00608 (inactive)
outcome [7]: inactive
inhibition [8]: -4.16% (inactive)
inhibition [9]: -1.51% (inactive)

O=C1OCCC1Sc1ncnc2sccc12 (centres undefined)
cell count [1]: 498
inhibition [1]: -6.8% (inactive)
inhibition of aggregation [2]: -0.5% (inactive)
nuclei count [2]: 125%
inhibition [3]: -1.7% (inactive)
nuclei count [3]: 110%
fluorescence slope [4]: -0.376 (inactive)
NADPH fluorescence slope [5]: -7.9e-05 (inactive)
slope [6]: 0.00502 (inactive)
outcome [7]: inactive
inhibition [8]: 9.26% (inactive)
inhibition [9]: 12.3% (inactive)

COc1cc(C(=O)N(C)c2nnc(-c3cccnc3)s2)cc(OC)c1OC
cell count [1]: 646
inhibition [1]: -5.5% (inactive)
inhibition of aggregation [2]: 0.4% (inactive)
nuclei count [2]: 99.2%
inhibition [3]: 3.6% (inactive)
nuclei count [3]: 103%
fluorescence slope [4]: -0.5 (inactive)
NADPH fluorescence slope [5]: 1.3e-05 (inactive)
slope [6]: 0.00473 (inactive)
outcome [7]: inactive
inhibition [8]: -9.5% (inactive)
inhibition [9]: -1.29% (inactive)

N#Cc1ccc(CSc2nnc(-c3ccccn3)n2-c2ccccc2)cc1
cell count [1]: 363
inhibition [1]: 5.8% (inactive)
inhibition of aggregation [2]: 10.4% (inactive)
nuclei count [2]: 91.3%
inhibition [3]: -10.3% (inactive)
nuclei count [3]: 112%
fluorescence slope [4]: -0.426 (inactive)
NADPH fluorescence slope [5]: -1.1e-05 (inactive)
slope [6]: 0.00569 (inactive)
outcome [7]: active; weak signal in gallbladder and intestine
inhibition [8]: 11.1% (inactive)
inhibition [9]: 9.06% (inactive)

COc1ccc(CC(=O)Nc2cc(Cl)ccc2O)cc1
cell count [1]: 605
inhibition [1]: -9.3% (inactive)
inhibition of aggregation [2]: 12% (inactive)
nuclei count [2]: 99.8%
inhibition [3]: -72% (inactive)
nuclei count [3]: 108%
fluorescence slope [4]: -0.409 (inactive)
NADPH fluorescence slope [5]: -1.5e-05 (inactive)
slope [6]: 0.00576 (inactive)
outcome [7]: inactive
inhibition [8]: -8.56% (inactive)
inhibition [9]: -1.02% (inactive)

COCCN1C=C(C(=O)OC)C(c2cc3c(cc2Br)OCO3)C(C(=O)OC)=C1
cell count [1]: 629
inhibition [1]: -7.8% (inactive)
inhibition of aggregation [2]: 1.1% (inactive)
nuclei count [2]: 112%
inhibition [3]: 48.4% (inactive)
nuclei count [3]: 46.8%
fluorescence slope [4]: -0.377 (inactive)
NADPH fluorescence slope [5]: -6e-05 (inactive)
slope [6]: 0.00391 (inactive)
outcome [7]: inactive
inhibition [8]: 13.3% (inactive)
inhibition [9]: 20.6% (inactive)

CCOC(=O)c1c2n(c3ccc(O)cc13)CCCCC2
cell count [1]: 571
inhibition [1]: 7.1% (inactive)
inhibition of aggregation [2]: -7.5% (inactive)
nuclei count [2]: 107%
inhibition [3]: -113% (inactive)
nuclei count [3]: 110%
fluorescence slope [4]: -0.413 (inactive)
NADPH fluorescence slope [5]: -3.4e-05 (inactive)
slope [6]: 0.00489 (inactive)
outcome [7]: inactive
inhibition [8]: -6.81% (inactive)
inhibition [9]: 1.43% (inactive)

N#Cc1c(-c2ccc3c(c2)OCO3)csc1N
cell count [1]: 584
inhibition [1]: -4.7% (inactive)
inhibition of aggregation [2]: 7.8% (inactive)
nuclei count [2]: 94%
inhibition [3]: -102% (inactive)
nuclei count [3]: 106%
fluorescence slope [4]: -0.451 (inactive)
NADPH fluorescence slope [5]: -4.4e-05 (inactive)
slope [6]: 0.00604 (inactive)
outcome [7]: inactive
inhibition [8]: -35.4% (inactive)
inhibition [9]: -84.4% (inactive)

O=C(CSc1nnc(-c2ccco2)n1CC1CCCO1)NC1CCCC1 (centres undefined)
cell count [1]: 336
inhibition [1]: -6.2% (inactive)
inhibition of aggregation [2]: 10.7% (inactive)
nuclei count [2]: 101%
inhibition [3]: -15.3% (inactive)
nuclei count [3]: 121%
fluorescence slope [4]: -0.361 (inactive)
NADPH fluorescence slope [5]: -5.1e-05 (inactive)
slope [6]: 0.00445 (inactive)
outcome [7]: inactive
inhibition [8]: 7.82% (inactive)
inhibition [9]: 4.4% (inactive)

CCN(CC)c1ccc(C(=O)n2cnc3ccccc32)cc1
cell count [1]: 461
inhibition [1]: 12.1% (inactive)
inhibition of aggregation [2]: 7.1% (inactive)
nuclei count [2]: 95.4%
inhibition [3]: -306% (inactive)
nuclei count [3]: 128%
fluorescence slope [4]: -0.284 (inactive)
NADPH fluorescence slope [5]: -3.9e-05 (inactive)
slope [6]: 0.00386 (inactive)
outcome [7]: inactive
inhibition [8]: 25.3% (inactive)
inhibition [9]: -37.1% (inactive)

CC(OC(=O)CNC(=O)C12CC3CC(CC(C3)C1)C2)C(=O)Nc1ccc(N2CCOCC2)cc1 (centres undefined)
cell count [1]: 663
inhibition [1]: 4.1% (inactive)
inhibition of aggregation [2]: 3.3% (inactive)
nuclei count [2]: 110%
inhibition [3]: -47.1% (inactive)
nuclei count [3]: 111%
fluorescence slope [4]: -0.448 (inactive)
NADPH fluorescence slope [5]: -5.7e-05 (inactive)
slope [6]: 0.00563 (inactive)
outcome [7]: inactive
inhibition [8]: -2.61% (inactive)
inhibition [9]: -14.5% (inactive)

Cc1occc1C(=O)Nc1ccc(S(=O)(=O)N2CCN(C)CC2)cc1
cell count [1]: 318
inhibition [1]: 1% (inactive)
inhibition of aggregation [2]: -23.8% (inactive)
nuclei count [2]: 95.5%
inhibition [3]: -42.1% (inactive)
nuclei count [3]: 107%
fluorescence slope [4]: -0.44 (inactive)
NADPH fluorescence slope [5]: -1.3e-05 (inactive)
slope [6]: 0.00548 (inactive)
outcome [7]: inactive
inhibition [8]: 15.9% (inactive)
inhibition [9]: 16.1% (inactive)

Source: PubChem BioAssay
